Data: ChEMBL document CHEMBL1153809, “7,7-Dimethylaporphine alkaloids from the stem of Guatteriopsis friesiana” (2009)
≈ marks a conversion by molar mass, not a printed value.

Legend:
Type in all cases: functional
Candida albicans = assay: Antimicrobial activity against Candida albicans ATCC 10231 after 48 hrs by TTC staining method
Method in brief: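 Yeast grown on Sabouraud dextrose agar. Cells suspended in 0.85% NaCl to McFarland 0.5 (checked at 580 nm), then diluted to 10^4 CFU/mL. Mueller-Hinton broth microdilution, in duplicate. Samples tested at 1.0-0.016 mg/mL; chloramphenicol and nystatin references at 0.25-0.002 mg/mL. Incubated 48 h at 36 °C, then 0.5% TTC added. MIC is the lowest concentration preventing visible growth by TTC stain.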

Pseudomonas aeruginosa = assay: Antimicrobial activity against Pseudomonas aeruginosa ATCC 13388 after 48 hrs by TTC staining method; details: ATCC 13388, 48 h
Method in brief: (§1)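 Bacteria grown overnight at 36 °C on nutrient agar. Cells suspended in 0.85% NaCl to McFarland 0.5 (checked at 580 nm), then diluted to 10^4 CFU/mL. Broth microdilution in Mueller-Hinton broth, in duplicate. Samples tested at 1.0-0.016 mg/mL; chloramphenicol and nystatin references at 0.25-0.002 mg/mL. Incubated 36 °C for 48 h, then 0.5% TTC added. MIC is the lowest concentration inhibiting visible growth by TTC staining.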

Enterococcus hirae = assay: Antimicrobial activity against Enterococcus hirae ATCC 10541 after 48 hrs by TTC staining method; details: ATCC 10541, 48 h; method in brief: as §1
[1] = test system: Staphylococcus epidermidis; assay: Antimicrobial activity against Staphylococcus epidermidis ATCC 12228 after 48 hrs by TTC staining method; details: ATCC 12228, 48 h; method in brief: as §1
Escherichia coli = assay: Antimicrobial activity against Escherichia coli ATCC 11775 after 48 hrs by TTC staining method; details: ATCC 11775, 48 h; method in brief: as §1
Prescottella equi = assay: Antimicrobial activity against Rhodococcus equi ATCC 6939 after 48 hrs by TTC staining method; details: Rhodococcus (subgen. Prescottella) equi, ATCC 6939, 48 h; method in brief: as §1
Micrococcus luteus = assay: Antimicrobial activity against Micrococcus luteus ATCC 4968 after 48 hrs by TTC staining method; details: ATCC 4968, 48 h; method in brief: as §1
Bacillus subtilis = assay: Antimicrobial activity against Bacillus subtilis ATCC 5061 after 48 hrs by TTC staining method; details: ATCC 5061, 48 h; method in brief: as §1
Staphylococcus aureus = assay: Antimicrobial activity against Staphylococcus aureus ATCC 6538 after 48 hrs by TTC staining method; details: ATCC 6538, 48 h; method in brief: as §1
Enterococcus faecium = assay: Antimicrobial activity against Enterococcus faecium CCT 5079 after 48 hrs by TTC staining method; details: CCT 5079, 48 h; method in brief: as §1
Salmonella enterica = assay: Antimicrobial activity against Salmonella choleraesuis ATCC 10708 after 48 hrs by TTC staining method; details: ATCC 10708, 48 h; method in brief: as §1

Compound | MIC (Candida albicans) | MIC (Pseudomonas aeruginosa) | MIC (Enterococcus hirae) | MIC [1] | MIC (Escherichia coli) | MIC (Prescottella equi) | MIC (Micrococcus luteus) | MIC (Bacillus subtilis) | MIC (Staphylococcus aureus) | MIC (Enterococcus faecium) | MIC (Salmonella enterica) | MIC (Candida albicans; ATCC 10231, 48 h)
NYSTATIN | 50 µg/mL | – | – | – | – | – | – | – | – | – | – | –
O=C(N[C@H](CO)[C@H](O)c1ccc([N+](=O)[O-])cc1)C(Cl)Cl [CHLORAMPHENICOL] | – | 850 µg/mL (≈ 2630 µM) | 120 µg/mL (≈ 371 µM) | 40 µg/mL (≈ 124 µM) | 40 µg/mL (≈ 124 µM) | 40 µg/mL (≈ 124 µM) | 50 µg/mL (≈ 155 µM) | 20 µg/mL (≈ 61.9 µM) | 20 µg/mL (≈ 61.9 µM) | 70 µg/mL (≈ 217 µM) | 60 µg/mL (≈ 186 µM) | –
O=C1c2ccccc2-c2c3c(cc4ccnc1c24)OCO3 [LIRIODENINE] | – | > 1000 µg/mL | 600 µg/mL (≈ 2180 µM) | – | > 1000 µg/mL | 10 µg/mL (≈ 36.3 µM) | 150 µg/mL (≈ 545 µM) | 500 µg/mL (≈ 1820 µM) | > 1000 µg/mL | 150 µg/mL (≈ 545 µM) | > 1000 µg/mL | > 1000 µg/mL
